Measured values taken from article PMC3117328 (Chemistry & biology, 2009).

Legend:
[1] = system: Escherichia coli in vitro coupled transcription-translation (GFP synthesis); test: In vitro coupled transcription-translation; assay type: biochemical; conditions: 5 µM ThS, 5 µM NoS, 25 µM GE2270T (Figure 4)
Method in brief: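 E. coli lysate-based coupled transcription-translation system expressing GFP, ribosomes ~2 µM, run with or without test compound. After reaction, samples are moved to microtiter plates. GFP fluorescence is imaged on a laser scanner with blue-laser excitation and quantified from the images, with inhibition taken against the no-antibiotic reaction.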

[2] = target: IF2 (70S initiation complex formation) (Escherichia coli, UniProt P0A7J7); test: IF2^Cy3 fluorescence change assay; assay type: biochemical; conditions: ThS, NoS at 1.5 µM (Figure 2A); precursors in dose response screen
Chain of IF2 (70S initiation complex formation) (P0A7J7 2-142, one chain of several): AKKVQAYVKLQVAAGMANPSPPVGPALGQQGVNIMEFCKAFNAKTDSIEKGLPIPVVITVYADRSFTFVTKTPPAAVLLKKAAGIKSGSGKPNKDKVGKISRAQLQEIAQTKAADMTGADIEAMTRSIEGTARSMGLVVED

[3] = target: EF-G GTPase (E. coli 70S ribosomes) (Escherichia coli, UniProt P0A7J7); assay type: biochemical; conditions: compound 1 µM; 30 nM 70S ribosomes, 20 µM GTP, 60 nM protein
Chain of EF-G GTPase (E. coli 70S ribosomes) (P0A7J7 2-142): as the sequence (P0A7J7 2-142, one chain of several) above

[4] = background statement, no reference given; cited from earlier work
[5] = target: EF-G GTPase (70S ribosomes) (Escherichia coli, UniProt P0A7J7); test: EF-G GTPase Pi release assay with MDCC-labeled PBP; assay type: biochemical
Chain of EF-G GTPase (70S ribosomes) (P0A7J7 2-142): as the sequence (P0A7J7 2-142, one chain of several) above

| Compound | inhibition of GFP synthesis in the in vitro TT assay [1] | inhibition of the IF2^Cy3 fluorescence increase on 70SIC formation (in words) [2] | inhibition of EF-G GTPase activity (Malachite Green) [3] | bioavailability [4] | EC50 [5] |
| --- | --- | --- | --- | --- | --- |
| GE2270T | potent inhibitors | – | – | – | – |
| C=C(NC(=O)C(=C)NC(=O)c1csc(C2=N[C@@H]3c4csc(n4)[C@H]4NC(=O)c5csc(n5)[C@H]([C@](C)(O)[C@@H](C)O)NC(=O)[C@H]5CSC(=N5)/C(=C/C)NC(=O)[C@H]([C@@H](C)O)NC(=O)c5csc(n5)[C@]3(CC2)NC(=O)[C@H](C)NC(=O)C(=C)NC(=O)[C@H](C)NC(=O)[C@H]([C@@H](C)CC)N[C@@H]2C=Cc3c([C@H](C)O)cc(nc3[C@H]2O)C(=O)O[C@@H]4C)n1)C(N)=O [ThS, thiostrepton] | potent inhibitors | inhibited | almost completely abolished | poor | – |
| C/C=C(\NC(=O)c1csc(-c2csc(-c3ccc4c(n3)-c3csc(n3)[C@H]([C@@H](C)O)NC(=O)c3csc(n3)[C@H](C(C)C)NC(=O)c3csc(n3)/C(=C/C)NC(=O)[C@H]([C@@H](C)O)NC(=O)c3csc-4n3)n2)n1)C(=O)NC[C@@H](C)O [MiC, micrococcin] | – | – | – | – | 0.11 µM |
| C=C(NC(=O)c1csc(-c2nc3c(cc2O)-c2nc(cs2)C(=O)N[C@@H]([C@@H](C)O)C(=O)N/C(=C\C)c2nc(cs2)C(=O)N[C@H]2C[C@H](O)C(=O)OCc4cccc5[nH]c(c(C)c45)C(=O)SC[C@H](NC(=O)c4csc2n4)c2nc-3cs2)n1)C(N)=O [NoS, nosiheptide] | potent inhibitors | inhibited | – | – | 0.04 µM |
